Source: ChEMBL document CHEMBL1629563, “Pharmacokinetic and safety evaluation of BILR 355, a second-generation nonnucleoside reverse transcriptase inhibitor, in healthy volunteers” (Antimicrob Agents Chemother, 2008)

How the values were obtained:
Homo sapiens [1] = assay: Toxicity in healthy human assessed as occurrence of neurological eyelid disorder at 75 mg, po administered as single dose relative to control; format: organism-based; conditions: in vivo
Homo sapiens [2] = assay: Toxicity in healthy human assessed as occurrence of herpes simplex at 50 mg, po administered as single dose relative to control; format: organism-based; conditions: in vivo
Homo sapiens [3] = assay: Toxicity in healthy human assessed as occurrence of frequent bowel movements at 5 mg, po administered as single dose relative to control; format: organism-based; conditions: in vivo
[4] = Mean residence time in healthy human at 37.5 mg, po administered as single dose coadministered with 100 mg of ritonavir; format: ADME, organism-based; conditions: in vivo
[5] = Apparent volume of distribution at steady state in healthy human at 5 mg, po administered as single dose coadministered with 100 mg of ritonavir; format: ADME, organism-based; conditions: in vivo, read-out: Vss/F
How it was run: (§1)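 Healthy male volunteers, fasted overnight, got one oral dose of BILR 355 in PEG solution with 200 ml water. Ritonavir 100 mg was given 10 h before and again with the dose. Plasma was sampled (EDTA) from predose to 144 h and assayed by validated LC-MS/MS. Cmax and Vz/F came from noncompartmental analysis. Vss/F = CL/F·(MRTp.o. − 1/Ka), with Ka from compartmental modelling.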

[6] = Drug excretion in healthy human urine assessed as unchanged drug in high fat fed healthy human at 50 mg, po administered as single dose coadministered with 100 mg of ritonavir by high-pressure liquid chromatography-tandem mass spectrometry/mass spectrometry method; format: ADME, organism-based; conditions: read-out: Drug uptake
How it was run: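 Ritonavir 100 mg was given 10 h before and with one oral dose of BILR 355 in PEG solution. Urine was collected by weight as predose blank, then 0-6, 6-24 and 24-72 h, stored at −20°C and assayed by LC-MS/MS. fe = unchanged drug excreted (Ae) as a percentage of dose. Line 50: high-fat breakfast 30 min before dosing.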

Homo sapiens [7] = assay: Toxicity in healthy human assessed as occurrence of diarrhea at 25 mg, po administered as single dose coadministered with 100 mg of ritonavir; format: organism-based; conditions: in vivo
Homo sapiens [8] = assay: Toxicity in high fat fed healthy human assessed as occurrence of fatigue at 50 mg, po administered as single dose coadministered with 100 mg of ritonavir; format: organism-based; conditions: in vivo
Homo sapiens [9] = assay: Toxicity in high fat fed healthy human assessed as occurrence of maculopapular rash at 50 mg, po administered as single dose coadministered with 100 mg of ritonavir; format: organism-based; conditions: in vivo
[10] = AUC (0 to infinity) in healthy human at 100 mg, po administered as single dose; format: ADME, organism-based; design: dose 100 mg, time infinity, route oral; conditions: plasma
How it was run: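 Healthy male volunteers, six active plus two placebo per dose group, single oral dose in PEG solution with 200 ml water after overnight fast; breakfast 60 to 90 min post-dose. EDTA plasma sampled predose to 144 h. Assayed by validated LC-MS/MS after protein precipitation. Noncompartmental analysis, AUC by linear up/log down trapezoidal rule; Vss = CL/F·(MRTp.o. − 1/Ka).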

[11] = Cmax in healthy human at 5 mg, po administered as single dose by high-pressure liquid chromatography-tandem mass spectrometry/mass spectrometry method; format: ADME, organism-based; design: dose 5 mg, route oral; conditions: in vivo
How it was run: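 Single fasting oral dose of BILR 355 in PEG solution with 200 ml tap water, given to healthy males. Standard breakfast came 60-90 min after the dose. EDTA plasma was sampled predose to 144 h, stored below −18°C and assayed by LC-MS/MS after protein precipitation. Noncompartmental analysis gave Vz/F. Vss/F = CL/F·(MRTp.o. − 1/Ka), with Ka from compartmental modelling.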

Homo sapiens [12] = assay: Ratio of Cmax in human at 25 mg, po in presence of 100 mg of ritonavir to Cmax in human at 25 mg, po; format: ADME, organism-based; conditions: in vivo
[13] = Mean residence time in healthy human at 5 mg, po administered as single dose; format: ADME, organism-based; conditions: in vivo
[14] = AUC (0 to infinity) in high fat fed healthy human at 50 mg, po administered as single dose coadministered with 100 mg of ritonavir; format: ADME, organism-based; design: dose 50 mg, time infinity, route oral; conditions: plasma
How it was run: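 Fed cohort of 6 healthy men given an FDA-type high-fat breakfast (about 150, 250 and 500 to 600 cal from protein, carbohydrate and fat) 30 min before dosing. Ritonavir 100 mg given 10 h earlier and again with the single oral dose in PEG solution. Plasma sampled to 144 h, LC-MS/MS, noncompartmental analysis.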

[15] = Cmax in healthy human at 50 mg, po administered as single dose coadministered with 100 mg of ritonavir by high-pressure liquid chromatography-tandem mass spectrometry/mass spectrometry method; format: ADME, organism-based; design: dose 50 mg, route oral; conditions: in vivo; how it was run: as §1
[16] = Tmax in healthy human at 62.5 mg, po administered as single dose coadministered with 100 mg of ritonavir; format: ADME, organism-based; conditions: in vivo
[17] = Half life in healthy human at 37.5 mg, po administered as single dose coadministered with 100 mg of ritonavir; format: ADME, organism-based; conditions: in vivo
Homo sapiens [18] = assay: Toxicity in healthy human assessed as occurrence of fatigue at 25 mg, po administered as single dose relative to control; format: organism-based; conditions: in vivo

MRT [4]: 16.9 h
Vd/F [5]: 166 L
dose excreted [6]: 4.62%
AUC(0-inf) [10]: 1310 ng·h/mL
Cmax [11]: 4.36 ng/mL
Ratio (Homo sapiens [12]): 5.4
MRT [13]: 7.74 h
AUC(0-inf) [14]: 8300 ng·h/mL
Cmax [15]: 468 ng/mL
Tmax [16]: 0.7 h
half-life [17]: 11 h
Structure (SMILES): CCN1c2ncc(CCOc3cc[n+]([O-])c4ccccc34)cc2C(=O)N(C)c2cccnc21 [BILR 355]
Activity (Homo sapiens [1]): 16.7%
Activity (Homo sapiens [2]): 0%
Activity (Homo sapiens [3]): 0%
Activity (Homo sapiens [7]): 0%
Activity (Homo sapiens [8]): 16.7%
Activity (Homo sapiens [9]): 0%
Activity (Homo sapiens [18]): 0%
